# Assay results: ChEMBL document CHEMBL4706486, “Usnic acid derivatives as tau-aggregation and neuroinflammation inhibitors” (Eur J Med Chem, 2020)
# Calls of active or inactive are those of the source. The calls are words filed in the database; no cut-off is given here.
# Tests used:
# Homo sapiens [1] = species on record: Homo sapiens; assay: Inhibition of acetyl-PHF6 amide self-aggregation (unknown origin) in pH 7.4 phosphate buffer assessed as decrease in absorbance intensity at 10 uM and 25 degreeC measured immediately after 10 sec vibration per minute for 120 mins under shaking condition by circular dichroism spectroscopy
# In short: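 Fresh samples of 100 μM AcPHF6 with 10 μM compound (≤0.1% DMSO) in 50 mM phosphate buffer pH 7.4. 10 s vibration per minute at 25 °C over 120 min. Spectra 260–200 nm, 1 mm quartz cell, 1 nm bandwidth, 50 nm/min scan. Solvent and compound contributions subtracted, converted to Δε per residue, Savitzky-Golay smoothed.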
# Rattus norvegicus [2] = assay: Cognitive enhancing effect in Sprague-Dawley rat model of OA-induced dementia assessed as average escape latency time to hidden platform at 5 to 10 mg/kg, ip administered for 7 days by Morris water maze test (reference value: 12.5 to 37.2 sec); assay type: functional; conditions: dose 5-10 mg/kg; time 7 day
# In short: (§1)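 Male SD rats (n = 8/group), ip dosing at 5 or 10 mg/kg in saline with 8% DMSO and 1% Tween-80 for 7 days, then OA (300 ng in 1.5 μL saline) microinjected into right dorsal hippocampus. Dosing continued 7 days after OA. Morris water maze: 5 training days recording escape latency, distance and swim speed; day-6 probe trial, platform removed, 60 s search, quadrant time and crossings counted. Two-way ANOVA versus model; SEM.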
# Homo sapiens [3] = species on record: Homo sapiens; assay: Inhibition of acetyl-PHF6 amide self-aggregation (unknown origin) in pH 7.4 phosphate buffer at 10 uM and 25 degreeC measured every 1 min for 120 mins under shaking condition by ThT fluorescence assay relative to control
# In short: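 AcPHF6 dissolved in HFIP, dried overnight, 1 mM water stock used at once. Final 100 μM peptide, 20 μM ThT, 10 μM compound (≤0.1% DMSO) in 50 mM phosphate buffer pH 7.4, 25 °C. Ex 440/em 490 nm read each minute for 120 min, 10 s shaking (400 rpm) before each read. Inhibition from mean signal at 50–60 min; ≥3 wells; mean ± SD of three experiments; DMSO negative control.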
# [4] = Acute toxicity in Sprague-Dawley rat model of OA-induced dementia assessed as mortality at 5 to 10 mg/kg, ip administered for 7 days; assay type: organism-based; conditions: in vivo, 168 h, dose 5-10 mg/kg, time 7 day
# In short: (§2)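 Adult male SD rats (260-280 g), n = 8 per group. Compound given ip at 5 or 10 mg/kg daily for 7 days in saline with 8% DMSO and 1% Tween-80 cosolvent; controls got vehicle. Okadaic acid (300 ng in 1.5 μL saline) then injected stereotaxically into right dorsal hippocampus under isoflurane, and ip dosing continued 7 more days. Body weight recorded throughout; swimming speed recorded in Morris water maze.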
# SH-SY5Y = assay: Cytotoxicity against human SH-SY5Y cells assessed as reduction in cell survival at 30 uM measured after 24 hrs by MTT assay; assay type: cell-based
# In short: (§3)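 Cells in high-glucose DMEM with 10% FBS, 5% CO₂, 37 °C, seeded 3000–5000/well, exposed to compound 24 h. MTT (0.5 mg/mL) 4 h, formazan dissolved in DMSO, absorbance 570 nm (reference 630 nm). Viability as percent of untreated control; mean ± SD, three independent experiments.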
# L02 = assay: Cytotoxicity against human L02 cells assessed as effect on cell viability at <=40 uM measured after 24 hrs by MTT assay; assay type: cell-based; conditions: l02, 24 h; in short: as §3
# BV-2 [5] = assay: Cytotoxicity against mouse BV-2 cells at 20 uM measured after 24 hrs by MTT assay; assay type: cell-based; conditions: bv-2, 24 h; in short: as §3
# [6] = target: Microtubule-associated protein tau (Homo sapiens) (UniProt P10636); assay: Inhibition of heparin-induced recombinant full length His-tagged 2N4R tau self-aggregation (unknown origin) expressed in Escherichia coli BL21 (DE3) assessed as reduction in aggregate formation at 10 uM measured after 6 mins by ThT fluorescence assay relative to control
# In short: (§4)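 His-tagged full-length 2N4R tau from E. coli BL21(DE3) (pET-28a, 1 mM IPTG, 37 °C), BCA-quantified, stored −80 °C. 10 μM tau with 10 μM compound and 1 mM DTT in 1× PBS at 37 °C, aggregation started with 10 μM heparin (MW 6117), 10 μM ThT. Ex 440/em 490 nm, read every 4 min with 2 min shaking (600 rpm) before reading.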
# Rattus norvegicus [7] = assay: Cognitive enhancing effect in Sprague-Dawley rat model of OA-induced dementia assessed as increase in time spent in virtual platform quadrant at 10 mg/kg, ip administered for 7 days by Morris water maze test; assay type: functional, organism-based; conditions: time 7.0 day; in short: as §1
# BV-2 [8] = assay: Antiinflammatory activity in mouse BV-2 cells assessed as inhibition of LPS-induced NO production at 10 uM pretreated with compound for 1 hr followed by LPS stimulation and measured after 18 hrs by Griess assay relative to control; assay type: functional; conditions: time 19 hrs
# In short: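 BV2 microglia grown in high-glucose DMEM with 10% FBS, seeded at 3 × 10^4 cells/well, preincubated with compound 1 h, then LPS (final 1 µg/ml) for 18 h. Supernatant mixed with equal volume Griess reagent, 10 min at 25 °C, absorbance 540 nm. Inhibition = (F_L−F_C)/(F_L−F₀) × 100. Mean ± SD, three independent experiments.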
# [9] = target: Microtubule-associated protein tau (Homo sapiens) (UniProt P10636); assay: Inhibition of heparin-induced recombinant full length His-tagged 2N4R tau self-aggregation (unknown origin) expressed in Escherichia coli BL21 (DE3) at 10 uM measured after 6 mins by ThT fluorescence assay; in short: as §4
# [10] = Acute toxicity in Sprague-Dawley rat model of OA-induced dementia assessed as effect on body weight at 5 to 10 mg/kg, ip administered for 14 days; conditions: in vivo, 336 h
# Homo sapiens [11] = species on record: Homo sapiens; assay: Inhibition of acetyl-PHF6 amide self-aggregation (unknown origin) in pH 7.4 phosphate buffer assessed as appearance of dot like structure with <5 nm at 20 uM and 25 degreeC measured after 10 mins by phosphotungstic acid staining based TEM analysis
# Homo sapiens [12] = species on record: Homo sapiens; assay: Inhibition of acetyl-PHF6 amide self-aggregation (unknown origin) in pH 7.4 phosphate buffer assessed as absence of fibrillar material at 20 uM and 25 degreeC measured after 10 mins by phosphotungstic acid staining based TEM analysis
# Rattus norvegicus [13] = assay: Cognitive enhancing effect in Sprague-Dawley rat model of OA-induced dementia assessed as increase in number of platform crossing at 10 mg/kg, ip administered for 7 days by Morris water maze test; assay type: functional, organism-based; conditions: time 7.0 day; in short: as §1
# [14] = Toxicity in Sprague-Dawley rat model of OA-induced dementia assessed as effect on swimming speed at 5 to 10 mg/kg, ip administered for 7 days; assay type: organism-based; conditions: in vivo, 168 h, dose 5-10 mg/kg, time 7 day; in short: as §2
# Microtubule-associated protein tau (Homo sapiens), sequence (P10636 whole entry): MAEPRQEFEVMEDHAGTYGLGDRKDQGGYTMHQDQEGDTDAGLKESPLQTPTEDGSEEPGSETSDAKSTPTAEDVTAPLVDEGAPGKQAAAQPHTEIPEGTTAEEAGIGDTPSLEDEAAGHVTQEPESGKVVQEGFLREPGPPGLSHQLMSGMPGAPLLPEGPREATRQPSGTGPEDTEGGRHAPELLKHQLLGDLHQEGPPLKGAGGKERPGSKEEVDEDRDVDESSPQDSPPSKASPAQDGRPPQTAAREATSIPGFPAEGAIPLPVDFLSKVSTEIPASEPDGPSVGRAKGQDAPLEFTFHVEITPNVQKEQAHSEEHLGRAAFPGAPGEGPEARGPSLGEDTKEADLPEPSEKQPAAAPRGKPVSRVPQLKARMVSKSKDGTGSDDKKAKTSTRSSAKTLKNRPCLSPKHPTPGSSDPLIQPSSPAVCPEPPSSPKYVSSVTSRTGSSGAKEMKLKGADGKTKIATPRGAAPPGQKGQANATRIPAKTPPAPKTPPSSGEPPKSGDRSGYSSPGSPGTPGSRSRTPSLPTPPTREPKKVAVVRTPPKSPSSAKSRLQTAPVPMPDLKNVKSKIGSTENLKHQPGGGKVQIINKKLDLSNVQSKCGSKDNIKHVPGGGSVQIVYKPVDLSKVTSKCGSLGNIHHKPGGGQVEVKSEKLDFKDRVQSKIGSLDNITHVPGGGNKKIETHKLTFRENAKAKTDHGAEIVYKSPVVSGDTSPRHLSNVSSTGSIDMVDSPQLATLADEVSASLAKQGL
smiles,measurement,setting,value
CC(=O)c1c(O)c(C)c(O)c2c1OC1=Cc3c(c(C)nn3-c3ccc(C(=O)O)cc3)C(=O)[C@@]12C,inhibition,Homo sapiens [1],Active
same,Time,Rattus norvegicus [2],18.5 s
same,inhibition,Homo sapiens [3],51.7%
same,Activity,[4],Non-Toxic
same,Activity,SH-SY5Y,Toxic
same,Activity,L02,Non-Toxic
same,Activity,BV-2 [5],Non-Toxic
same,inhibition,[6],50%
same,Activity,Rattus norvegicus [7],Active
same,inhibition at 10 µM,BV-2 [8],41%
same,inhibition,[9],Active
same,Activity,[10],Non-Toxic
same,inhibition,Homo sapiens [11],Active
same,inhibition,Homo sapiens [12],Active
same,Activity,Rattus norvegicus [13],Active
same,Activity,[14],Non-Toxic
